# Screening results as filed in PubChem.
# Most compounds without a hit are left out; they make up all but 3.1% or so of the library.
# KCNQ1 pot: potentiators or activators of KCNQ1 channel, primary screen, cell-based, thallium flux, high-throughput | Potassium voltage-gated channel subfamily KQT member 1 (Homo sapiens), P51787 | CHO-K1 KCNQ1, thallium flux FluxOR fluorescence; active compounds read high | B-score at 10 µM | 310,000 compounds, 0.35% hits;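 active = fluorescence ratio B-score, a plate-corrected score, at least three library SD, with initial intensity B-score within 5 SD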
# Target sequence (P51787 whole entry, looked up): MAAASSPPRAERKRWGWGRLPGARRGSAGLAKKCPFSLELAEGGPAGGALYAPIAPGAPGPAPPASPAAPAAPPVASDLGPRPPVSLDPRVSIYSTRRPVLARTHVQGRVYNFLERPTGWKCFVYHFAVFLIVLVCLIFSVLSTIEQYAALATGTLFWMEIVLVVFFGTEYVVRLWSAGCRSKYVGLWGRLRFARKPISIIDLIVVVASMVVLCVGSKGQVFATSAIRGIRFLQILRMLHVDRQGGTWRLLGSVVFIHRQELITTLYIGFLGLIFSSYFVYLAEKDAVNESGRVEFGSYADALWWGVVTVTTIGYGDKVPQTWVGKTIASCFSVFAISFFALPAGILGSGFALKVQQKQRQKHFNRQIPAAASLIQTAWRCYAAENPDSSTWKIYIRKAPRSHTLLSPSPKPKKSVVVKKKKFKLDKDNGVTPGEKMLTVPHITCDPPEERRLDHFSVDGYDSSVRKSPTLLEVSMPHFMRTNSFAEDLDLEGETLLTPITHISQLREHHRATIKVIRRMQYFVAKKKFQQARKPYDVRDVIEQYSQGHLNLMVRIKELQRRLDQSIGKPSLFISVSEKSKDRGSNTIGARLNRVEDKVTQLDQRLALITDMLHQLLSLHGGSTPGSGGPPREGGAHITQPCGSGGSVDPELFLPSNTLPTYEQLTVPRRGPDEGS
#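 Material: CHO-K1 cells stably expressing KCNQ1. Medium: assay buffer for compound exposure, DMSO matched across wells. Reagent: K+/Tl+ depolarizing stimulus. Compound dosing: single-concentration screen. Times: 37 °C overnight plating, 90-min dark dye load, 20-min compound pretreatment. Technique: FluxOR Tl+ flux fluorescence.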
# KCNK9 block: KCNK9 potassium channel inhibitors, primary screen, HEK293 cells, thallium flux | Potassium channel subfamily K member 9 (Homo sapiens), Q9NPC2 | FluxOR thallium flux fluorescence; active compounds read low | B-score at 10 µM | 310,000 compounds, 1.2% hits | AID 488922, 2010;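 active = ratio B-score over 3 SD below the library mean, with starting fluorescence within 5 SD of its mean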;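 note: negative B-score means less thallium flux so channel inhibition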
# KCNK3 block: human KCNK3 channel inhibitors, primary screen, CHO cells, FluxOR thallium flux, B-score | B-score at 10 µM | FluxOR fluorescence; active compounds read low | 340,000 compounds, 0.84% hits;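 active = B-score under library mean minus 4 SD, starting fluorescence ratio at most library mean plus 5 SD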;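 note: more negative B-score means stronger inhibition of thallium flux through KCNK3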
# hERG rescue: hERG rescue from dofetilide block, primary screen, cell-based, CHO-hERG, FluxOR thallium flux, dofetilide IC70; Voltage-gated inwardly rectifying potassium channel KCNH2 (Homo sapiens), Q12809; activation (rescue from dofetilide block), less the hit threshold, % at 10 µM; 310,000 compounds, 0.51% hits; dofetilide IC70 present; AID 1511, 2009;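 active = activation above the mean of controls blocked by dofetilide plus 5 SD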;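 note: thallium influx through hERG after potassium depolarization seen as dye fluorescence rise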
# KCNQ1 inh: inhibitors of human KCNQ1 channel, primary screen, cell-based, thallium flux, high-throughput; Potassium voltage-gated channel subfamily KQT member 1 (Homo sapiens), P51787; CHO-K1 KCNQ1, FluxOR thallium flux fluorescence; active compounds read high; B-score at 10 µM; 310,000 compounds, 1.3% hits; AID 2642, 2010;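 active = compounds whose thallium flux B-score, printed positive for inhibition, exceeds three library SD while starting fluorescence stays within three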;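 note: channel opened by potassium depolarization with thallium stimulus after 20 min compound exposure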
# A number is an active result; i = inactive; nt = no result given.
SMILES,KCNQ1 pot,KCNK9 block,KCNK3 block,hERG rescue,KCNQ1 inh
CN(C)c1cccc(C(=O)OCC(=O)Nc2ccccc2Sc2ccccc2)c1,i,i,i,i,6
Cc1nnc(Sc2cc(NCCO)c([N+](=O)[O-])c3nonc23)s1,i,i,i,i,8
CCC(=O)Nc1ccc(C(=O)CN2C(=O)NC3(CCCCCC3)C2=O)cc1,nt,nt,i,nt,nt
Cc1cc(N2CCC(C)CC2)c(F)cc1[N+](=O)[O-],i,i,i,i,i
CCOC(=O)C1=C(Cn2cnc3ccccc32)NC(=O)NC1c1cc(C)ccc1C (stereo unspecified),i,i,i,13.1,i
O=c1c2ccccc2c(C=NCc2ccccn2)c(O)n1-c1ccccc1,i,i,i,i,i
CCCCNc1c(-c2ccc(SC(C)CC)c(OC)c2)nc2ccc(C)cn12 (stereo unspecified),i,i,i,i,8
COc1ccc(NC(=O)c2ccc(COCC(F)(F)C(F)F)cc2)cc1OC,i,i,i,i,i
Cc1cc(C(=O)Cn2cnc3ccccc3c2=O)c(C)n1C1CC1,i,i,i,i,i
CC(C)(/C=N/O)/[N+]([O-])=C/c1ccccc1,i,i,i,i,7
CCC(Cc1ccccc1)NS(=O)(=O)c1c(C)nc2scc(C)n2c1=O (stereo unspecified),i,i,i,i,i
Cc1ccc(CNC2CCCCC2)s1,i,i,i,i,i
C=CCNC(=S)N1CCC(C(=O)c2ccc(F)cc2)CC1,i,i,i,i,i
CC(C)CSC1=NSC2=NC(=O)/C(=C\c3cccs3)C(=N)N12,8,i,i,i,i
O=C(CSc1nc2ccccc2c(=O)n1CC1CCCO1)Nc1ccccc1 (stereo unspecified),i,i,i,i,i
COc1ccc(CCC(=O)Nc2cc(S(=O)(=O)N3CCOCC3)ccc2OC(C)C)cc1,nt,nt,i,nt,nt
N=C1/C(=C\c2coc3ccccc3c2=O)C(=O)N=C2SC(c3ccncc3)=NN12,i,i,i,i,16
CCCC(=O)c1ccc(-c2ccccc2)cc1,i,-7.4,i,i,i
Cc1ccccc1OCc1nc2ccccc2c(=O)n1/N=C/c1ccco1,i,-6.91,i,i,i
CCCCc1nc2sc3c(SCCN(C)C)ncnc3c2c2c1CCC2,21,i,i,i,i
C=C(C1=CCN(S(=O)C(C)(C)C)[C@@H]1CCO)c1ccccc1 (stereo partly specified),nt,nt,i,nt,nt
CCCc1cc2c(-c3ccccc3)cc(=O)oc2cc1OCc1ccc(C(=O)O)o1,9,i,i,i,i
CCOc1ccc(NC(=O)CN(c2ccc([N+](=O)[O-])cc2)S(=O)(=O)c2ccccc2)cc1,i,i,i,i,6
Cc1ccc(NC(=O)CN2CCc3cc4c(cc3C2)OCCCO4)cc1,i,i,i,i,i
O=C(Nc1ccc(OCC(=O)N2CCOCC2)cc1)c1ccccc1F,i,i,i,i,i
SMILES,KCNQ1 pot,KCNK9 block,KCNK3 block,hERG rescue,KCNQ1 inh
CC(C)(Oc1ccc(Cl)cc1)C(=O)N/N=C/c1cn[nH]c1-c1ccccc1,i,-7.2,i,i,i
O=C(Nc1cccc(Cl)c1)Nc1cccc(Cl)c1,i,i,i,i,i
CCCOc1ccc(OC(=O)c2ccc(Br)o2)cc1,i,i,i,16,i
CC(C)(C)C(CCl)C(=O)NN=C(c1ccccc1)c1ccccc1 (stereo unspecified),nt,nt,i,nt,nt
CCC(C)n1c(=S)[nH]c2ccccc2c1=O (stereo unspecified),14,i,i,14,i
CS(=O)(=O)N1CCN(Cc2cc(=O)n3ccsc3n2)CC1,i,i,i,i,i
COc1cc(/C=C/c2nc(N)nc(-c3ccccc3O)n2)cc(OC)c1OC,i,-7.7,i,i,i
COc1cccc(OCCNc2cc(N3CCCCC3)ccc2[N+](=O)[O-])c1,i,-7.9,i,i,i
CCc1ccc(OCC(=O)N/N=C/c2cc([N+](=O)[O-])ccc2N2CCCCCC2)cc1,i,-6.7,i,i,i
CCc1cc(C(=O)OC)c(NC(=O)CSc2nccn2C)s1,i,i,i,i,i
Cc1cccc(S(=O)(=O)Nc2cccc3c2C(=O)c2ccccc2-3)c1,9,i,i,i,i
CN1/C(=C\C(=O)COc2ccc3c(c2)OCO3)C(C)(C)c2ccccc21,i,-8,i,i,i
CCc1ccc(Nc2n[n+](-c3ccccc3)c(/C=C/c3ccccc3)s2)cc1,i,i,nt,i,12
CCCN1CCN(C(=O)c2ccc(F)c(S(=O)(=O)N3CCOCC3)c2)CC1,nt,nt,i,nt,nt
CCN(CC)c1ccc2nc3ccc(N)cc3[n+](-c3ccccc3)c2c1,nt,nt,-9.15,nt,nt
Cc1cc(NC(=O)c2cccs2)cc(-c2nc3ncccc3o2)c1O,i,-8,i,i,i
CC(=O)Nc1cccc(C(=O)OC(C(=O)c2ccc(C)cc2)c2ccccc2)c1 (stereo unspecified),i,i,i,i,i
CN(C)c1cccc(C(=O)OCC(=O)Nc2ccccc2-c2ccccc2)c1,i,i,i,i,i
CC(NC(=O)c1ccc(C(=O)c2ccccc2)cc1)c1ccc(S(N)(=O)=O)cc1 (stereo unspecified),nt,nt,i,nt,nt
O=C1/C(=C\c2ccc(Br)o2)Cc2ccccc21,i,-9.9,i,i,i
Cc1ccc(-c2cc(C(=O)N3CCCc4ccccc43)c3ccccc3n2)cc1,i,i,i,i,i
COc1ccc(OC)c(NC(=O)COC(=O)CC2CCCCC2)c1,nt,nt,i,nt,nt
CC1S/C(=N/N=C/c2ccco2)N(Cc2ccccc2)C1=O (stereo unspecified),i,i,i,i,i
CCCCc1cc(=O)oc2cc(C)cc(OCC(=O)NCc3ccccn3)c12,i,i,i,i,i
CCc1nn2cc(C(=O)c3cc(Cl)ccc3O)cnc2c1-c1ccc(F)cc1,i,i,i,i,8
CN(C(=O)c1cccc(NC(=O)Cc2cccc(NC(=O)C3CCCN(C(=O)C4CCCC4)C3)c2)c1)C1CC1 (stereo unspecified),nt,nt,i,nt,nt
Cc1nnc2n(-c3ccccc3)c(=O)c3c4c(sc3n12)COC(C)(C)C4,i,i,i,i,i
NC(=O)c1ccccc1NC(=O)N1CCOCC1,9,i,i,i,i
COc1ccc(CCN=C(N)C(C)c2ccccc2)cc1OC (stereo unspecified),i,i,i,i,i
Cc1cc(N(C)C)ccc1[N+](=O)[O-],i,i,i,4.7,i
